# Assay outcomes as filed in PubChem.
# Compounds with a hit are over-represented: about 2.2% of the library has one in this group of screens.
# Granule exo inh = LAMP-1 surface exposure blockers, TALL-104 cells – cell-based, flow cytometry, MLPCN library, primary screen; TALL-104 LAMP-1 surface exposure; cells stimulated with thapsigargin and PMA; inhibition, % at 10 µM; 360,000 compounds, 0.66% hits;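 active = inhibition above about 55%, limit read from the data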
# PfG6PD inh = PfG6PD enzyme inhibitors, primary screen, biochemical, fluorescence intensity, uHTS; AID 504690, 2011; 350,000 compounds, 0.78% hits; glucose-6-phosphate dehydrogenase-6-phosphogluconolactonase (Plasmodium falciparum 3D7); inhibition, % at 20 µM; PfGluPho enzyme, NADPH resazurin-diaphorase fluorescence;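 active = inhibition reaching at least a set limit at 20 µM in the primary screen, cut at about 59% in these data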;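 note: 0% = DMSO wells with substrate and 100% = DMSO wells lacking glucose-6-phosphate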
# ABHD5 PLIN5 PPI = ABHD5-PLIN5 interaction inhibitors, primary screen, cell lysate, split luciferase complementation, luminescence | Split G. princeps luciferase complementation, 4 h | inhibition, % at 4 µM | 360,000 compounds, 0.78% hits | AID 602281, 2012;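 active = inhibition above the mean inhibition across every tested compound plus 3 SD, cut at about 22% in these data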;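 note: 0% = DMSO only wells and the 100% control is not disclosed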
# Target sequence (Q00G26 whole entry, looked up): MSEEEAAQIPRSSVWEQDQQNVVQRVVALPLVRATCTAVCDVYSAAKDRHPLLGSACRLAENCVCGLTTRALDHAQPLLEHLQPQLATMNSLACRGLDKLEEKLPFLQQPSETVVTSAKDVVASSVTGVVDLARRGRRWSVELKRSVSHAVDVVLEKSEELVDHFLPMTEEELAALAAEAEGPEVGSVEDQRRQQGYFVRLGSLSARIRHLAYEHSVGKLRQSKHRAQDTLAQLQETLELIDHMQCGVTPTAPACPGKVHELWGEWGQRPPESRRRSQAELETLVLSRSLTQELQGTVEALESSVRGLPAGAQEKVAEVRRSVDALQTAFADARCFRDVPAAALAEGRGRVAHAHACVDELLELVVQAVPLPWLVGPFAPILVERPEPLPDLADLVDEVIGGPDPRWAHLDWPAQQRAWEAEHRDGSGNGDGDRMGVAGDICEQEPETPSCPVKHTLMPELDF
# Target sequence (Q8WTS1 whole entry, looked up): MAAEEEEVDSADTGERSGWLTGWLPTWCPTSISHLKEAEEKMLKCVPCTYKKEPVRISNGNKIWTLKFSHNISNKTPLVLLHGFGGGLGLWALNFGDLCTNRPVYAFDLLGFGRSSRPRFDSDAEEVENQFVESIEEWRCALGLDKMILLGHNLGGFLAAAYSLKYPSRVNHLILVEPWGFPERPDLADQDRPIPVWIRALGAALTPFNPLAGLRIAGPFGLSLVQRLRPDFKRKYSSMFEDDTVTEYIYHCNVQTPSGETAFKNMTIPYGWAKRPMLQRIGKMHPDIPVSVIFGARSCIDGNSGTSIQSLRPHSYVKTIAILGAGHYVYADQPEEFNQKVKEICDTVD
# HKDC1 inh = HKDC1 hexokinase inhibitors, primary screen, biochemical, fluorescence, uHTS | Q2TB90 | recombinant HKDC1, G6PDH/diaphorase resazurin coupled fluorescence | inhibition, % at 20 µM | 340,000 compounds, 0.16% hits;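 active = inhibition above about 35% when tested at 20 µM, limit read from the data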;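 note: plate controls were DMSO wells with enzyme for no effect and DMSO wells lacking enzyme for full effect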
#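 Assay system: in-house recombinant HK5 (HKDC1) enzyme. Input: HKDC1 at 5 µg/mL. Medium: Tris pH 8.0 buffer with MgCl2, Tween-20, BSA, BME. Dosing: single 20 µM dose. Schedule: 90 min reaction incubation at room temperature, dark. Signal: resazurin-to-resorufin fluorescence via G6PDH and diaphorase coupling, 525/613 nm. Controls: DMSO-enzyme wells negative, buffer-substituted wells positive.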
# ABHD5 PLIN5 conf = ABHD5-PLIN5 interaction inhibitors, confirmation, biochemical, luminescence | shares compounds with ABHD5 PLIN5 PPI | inhibition, % at 4 µM | 2,200 compounds, 67% hits; in the data active = inhibition above about 23%;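 note: 0% = DMSO vehicle wells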
# HNF4 counter = HNF4 dimerization inhibitors, counter-screen for ABHD5-PLIN5 interaction inhibitor project, biochemical, split-luciferase complementation, luminescence; shares compounds with ABHD5 PLIN5 PPI; AID 651674, 2012; inhibition, % at 4 µM; 2,200 compounds, 77% hits;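 active = mean inhibition across replicate wells exceeding the computed hit threshold, cut at about 13% in these data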;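 note: light from luciferase halves that rejoin when HNF4 fusion proteins dimerize; 0% = DMSO only wells and the 100% control is not given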
# * hit, by the source's call; x = no result shown; ! = repeats disagree.
SMILES,Granule exo inh,PfG6PD inh,ABHD5 PLIN5 PPI,HKDC1 inh,ABHD5 PLIN5 conf,HNF4 counter
CCOC(=O)c1c(C)n(C)c2cc([N+](=O)[O-])c(O)c([N+](=O)[O-])c12,3.1,1.7,-2.9,-1.7,x,x
Cc1ccc2nc(-c3ccco3)c(Cc3ccccc3)n2c1,3.9,x,38.1*,x,6.8,9.7
CC(=O)c1ccc(NC(=O)c2noc(C)c2[N+](=O)[O-])cc1,-1.0,-8.6,6.4,-6.0,x,x
O=C(N/N=C/C=C/c1ccc([N+](=O)[O-])cc1)C1COc2ccccc2O1 (stereo not given),1.3,1.4,3.1,3.5,x,x
CC(=O)NC(CSC(CC(=O)c1ccco1)c1ccc(C)cc1)C(=O)O (stereo not given),0.0,25.1,49.9*,0.9,39.8*,39.8*
O=S(=O)(Cc1ccc(Cl)cc1)c1ccccc1-c1nnc(-c2ccc(Cl)cc2)o1,-0.6,5.0,30.7*,-3.0,-2.4,-2.6
Cc1ccc(-c2oc3ncnc(N)c3c2-c2ccc(C)cc2)cc1,-0.4,-9.2,24.3*,-8.9,6.9,4.0
CN(C)CC1CC/C(=C\c2ccc(O)cc2)C1=O (stereo not given),0.8,61.3*,91.9*,6.6,93.4*,106.6*
C#CC(=O)N(c1ccc(OC)cc1OC)C(C(=O)NC1CCCC1)c1cccs1 (stereo not given),27.7,1.8,27.7*,17.1,39.9*,37.9*
Cc1ccccc1S(=O)Cc1ccc(C(=O)N2CCN(C(=O)c3ccco3)CC2)o1 (stereo not given),-11.5,9.7,75.2*,-3.1,-1.9,-3.2
Cc1nnc(-c2ccc(N3CCCCCC3)c([N+](=O)[O-])c2)o1,-3.9,-3.6,-3.7,1.2,x,x
N#Cc1ccc(/C=C/C(=O)c2ccco2)cc1,-1.5,13.1,63.0*,2.0,93.5*,94.8*
O=C(C[n+]1cccc(CNC(=O)c2ccc(OC(F)F)cc2)c1)Nc1cccc(C(F)(F)F)c1,0.8,-11.0,31.8*,-2.5,23.8*,3.4
CC(C)(C)c1cc(Cl)ccc1OCCn1ccnc1,-1.7,27.7,-0.6,-0.7,x,x
O=C1Nc2ccc(Cl)cc2/C1=C/C1CC=CCC1 (stereo not given),11.0,17.8,30.1*,18.1,54.8*,38.9*
O=C(c1sc2cc(F)ccc2c1Cl)N1CCN(c2cccc(Cl)c2)CC1,9.0,9.1,-7.0,-11.6,x,x
COc1cc(C)cc(C(=O)C=Cc2ccccc2)c1O,-24.5,5.0,64.1*,14.2,94.6*,75.2*
CCN(CC)CCOc1ccc(/C(=C(\Cl)c2ccccc2)c2ccccc2)cc1,5.2,3.3,48.9*,3.6,75.9*,28.5*
COC(=O)/C=C/S(=O)(=O)c1ccc(NC(C)=O)cc1,16.2,2.8,76.2*,-0.4,86.5*,107.0*
Brc1ccc2nc(-c3ccco3)c(Cc3ccsc3)n2c1,50.1,x,74.7*,x,49.0*,91.3*
CCOC(=O)C1(CCOc2ccccc2)CCN(Cc2ccc(OCCO)cc2)CC1,37.8,-15.7,7.9,-2.8,x,x
CC(NCCN(C)C)C(=O)C12CC3CC(CC(C3)C1)C2 (stereo not given),4.4,5.9,8.4,-4.2,x,x
C=C(C)[C@@H](O)COc1c2ccoc2cc2oc(=O)ccc12,1.9,14.9,5.7,1.4,x,x
CC1(C(=O)Nc2cccc3cccnc23)CCN1Cc1ccc(-c2ccccc2)o1 (stereo not given),1.3,x,61.0*,x,47.0*,72.8*
COc1ccc(N2CCN(C(=O)CSc3nnc(C4CC4)n3C3CC3)CC2)cc1,-8.9,3.8,4.3,x,x,x
SMILES,Granule exo inh,PfG6PD inh,ABHD5 PLIN5 PPI,HKDC1 inh,ABHD5 PLIN5 conf,HNF4 counter
CCN(C[C@H]1N[C@@](CC)(C(=O)OC)[C@H]2C(=O)N(C)C(=O)[C@@H]12)C(=O)c1ccc(C(C)(C)C)cc1,-2.1,7.5,2.8,1.8,x,x
COc1ccc(/C=C/C(=O)c2cc3cccc(OC)c3oc2=O)cc1,-1.3,6.0,37.5*,17.7,64.1*,52.9*
CC(C)N=Cc1c(O)[nH]c2ccccc12,-4.2,12.7,-6.8,-9.8,x,x
CCC(=O)Nc1cccc(C(=O)/C=C/c2ccccc2)c1,2.7,8.9,67.6*,6.5,75.0*,53.1*
O=C1/C(=C\c2ccc(Cl)cc2)CCC1CNc1ccc(Cl)cc1 (stereo not given),9.9,33.2,36.9*,0.8,59.8*,79.9*
O=[N+]([O-])c1cccc(/C=N/NC2CCS(=O)(=O)C2)c1 (stereo not given),-5.6,8.0,-2.2,1.1,x,x
CC(C)(C)C(=O)Nc1ccc(/C=C/C(=O)c2ccco2)cc1,1.9,9.7,37.0*,-0.1,60.8*,44.3*
CSc1nc2ccccc2cc1/C=C(\C#N)c1cccc(C)c1,4.1,24.8,48.6*,8.4,-11.6,0.6
O=C(CC(Nc1ccc(F)cc1)C(=O)O)c1ccccc1 (stereo not given),-0.2,29.2,42.6*,-1.8,38.0*,89.5*
c1ccc(CCNc2nc(-c3ccncc3)cs2)cc1,0.6,-6.0,-2.4,2.4,x,x
O=C1/C(=C/c2ccccc2)CN(C(=O)CCN2CCOCC2)C/C1=C\c1ccccc1,47.6,20.8,99.5*,16.8,102.7*,104.6*
CC1(C)CC(=O)C(C(C2=C(O)CC(C)(C)CC2=O)c2ccc([N+](=O)[O-])cc2)C(=O)C1 (stereo not given),-0.5,7.3,-3.1,-11.4,x,x
O=C(CC1SC2=NCCN2C1=O)Nc1ccc(Cl)cc1 (stereo not given),-0.9,-18.9,10.3,-2.4,x,x
CC(=O)Oc1ccc(C23c4ccccc4C2(OC(C)=O)c2cc(OC(C)=O)ccc23)cc1 (stereo not given),-10.4,14.8,98.8*,0.5,101.6*,53.2*
Cc1ccc(-c2nnc(-c3ccccc3S(=O)(=O)Cc3ccc(Cl)cc3)o2)cc1,-2.9,-9.0,-4.3,1.6,x,x
COc1cc(/C=N/N2CCN(C3c4ccccc4-c4ccccc43)CC2)cc(OC)c1OC,-2.3,-1.8,-9.6,11.5,x,x
CN1CCN(NC(=O)c2ccc(Cl)c([N+](=O)[O-])c2)CC1,1.2,0.2,3.4,6.1,x,x
Cc1ccc(NC(=O)C2=C(c3ccccc3)S(=O)(=O)CCS2(=O)=O)cc1,17.8,44.7,83.3*,7.4,100.3*,110.3*
